Measurements reported in ChEMBL document CHEMBL1649306, “Arylimidamide DB766, a potential chemotherapeutic candidate for Chagas' disease treatment” (Antimicrob Agents Chemother, 2010).
The source made the active and inactive calls. The calls are words filed in the database; no cut-off is given here.

Experiments:
Trypanosoma cruzi [1] = assay: Antitrypanosomal activity against Trypanosoma cruzi Y bloodstream forms infected in Swiss-Webster mouse assessed as reduction in parasite-induced weight loss in mouse at 100 mg/kg/day, po administered 5 days postinfection for 10 consecutive days measured on day 120; format: functional, organism-based
Method in brief: (§1)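 Body weight of infected, treated mice followed from 0 to 120 dpi.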

Trypanosoma cruzi [2] = assay: Antitrypanosomal activity against Trypanosoma cruzi Columbian bloodstream forms infected in C3H mouse assessed as reduction in parasite-induced weight loss at 25 mg/kg/day, ip administered 5 days postinfection for 10 consecutive days measured after 120 days; format: functional, organism-based; method in brief: as §1
Mus musculus [3] = assay: Toxicity in female Swiss-Webster mouse assessed as mortality at cumulative dose of 200 mg/kg, ip measured after 48 hrs; format: organism-based; set-up: dose 200 mg/kg, route intraperitoneal; conditions: in vivo
Method in brief: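 Uninfected 8–10-week-old female and male Swiss Webster and C3H/He (H-2k) mice injected i.p. on day 1 every 2 h with escalating doses: 5, 15, 30, 50 and 100 mg/kg (cumulative 20, 50, 100, 200 mg/kg). Toxic and subtoxic signs inspected on days 2–3 per OECD guidelines; tolerated dose set at 48 h.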

Trypanosoma cruzi [4] = assay: Antitrypanosomal activity against Trypanosoma cruzi Y bloodstream forms infected in Swiss-Webster mouse assessed as reduction in parasite-induced weight loss in mouse at 25 mg/kg/day, ip administered 5 days postinfection for 10 consecutive days measured on day 120; format: functional, organism-based; method in brief: as §1
Trypanosoma cruzi [5] = assay: Antitrypanosomal activity against bloodstream forms of Trypanosoma cruzi CL after 24 hrs by light microscopy in presence of 50% mouse blood; format: functional, organism-based
Method in brief: (§2)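 Bloodstream trypomastigotes kept at 4°C for 24 h in freshly isolated 50% mouse blood with serial dilutions (up to 32 μM). Motile live parasites counted in a Neubauer chamber by light microscopy; IC50 calculated as concentration reducing parasite number by 50%.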

Trypanosoma cruzi [6] = assay: Antitrypanosomal activity against Trypanosoma cruzi 855 epimastigotes after 24 hrs by light microscopy; format: functional, organism-based; conditions: Trypanosoma cruzi, 855, 24 h
Method in brief: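 Epimastigotes from 5-day exponential cultures, 5 × 10^6 parasites/ml in LIT medium, incubated at 28°C up to 96 h with DB766 0 to 32 μM or Bz 0 to 250 μM. Counted daily in a Neubauer chamber. IC50 averaged from at least three determinations in duplicate.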

[7] = Cytotoxicity against Swiss-Webster mouse cardiomyocytes after 72 hrs by MTT assay; format: cell-based, Cardiomyocyte; conditions: read-out: LC50
Method in brief: (§3)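 Primary embryonic cardiomyocytes from Swiss mice, uninfected, incubated 24 h or 72 h at 37°C, 5% CO2, with 0 to 96 μM in DMEM. MTT read at 490 nm; LC50 taken as concentration reducing viability by 50%; at least three experiments in duplicate.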

Mus musculus [8] = assay: Toxicity in […](H-2k) mouse assessed as effect on GPT level at 100 mg/kg/day, […]; format: organism-based; conditions: in vivo
Trypanosoma cruzi [9] = assay: Antitrypanosomal activity against Trypanosoma cruzi Columbian bloodstream forms infected in C3H mouse assessed as decrease in parasite-induced cardiac inflammation at 100 mg/kg/day, ip administered 5 days postinfection for 10 consecutive days measured after 43 days; format: functional, Heart; set-up: scale not given: the % may be the effect or the level left; conditions: route intraperitoneal
Method in brief: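 Male C3H/He mice infected i.p. with 5 × 10^3 Colombian strain bloodstream forms, given 100 mg/kg/day i.p. daily for 10 days. At 43 dpi, H&E-stained 3 μm heart sections scored for amastigote nests and infiltrates (>10 mononuclear cells) over at least 100 fields. Three sections each from at least three mice.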

Trypanosoma cruzi [10] = assay: Antitrypanosomal activity against Trypanosoma cruzi Columbian bloodstream forms infected in C3H mouse assessed as decrease in parasite load at 100 mg/kg/day, ip administered 5 days postinfection for 10 consecutive days measured after 31 days; format: functional; set-up: scale not given: the % may be the effect or the level left; conditions: route intraperitoneal
Method in brief: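 C3H/He mice infected i.p. with 10^3 or 5 × 10^3 Colombian strain bloodstream forms. Treated daily for 10 days with 0.1 ml i.p. or by gavage, reference drug given by gavage. Parasitemia measured by the Pizzi-Brener method; n ≥ 6 parasitemic mice per group.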

Trypanosoma cruzi [11] = assay: Antitrypanosomal activity against Trypanosoma cruzi Y bloodstream forms infected in Swiss-Webster mouse assessed as reduction in parasite-induced weight loss in mouse at 50 mg/kg/day, ip administered 5 days postinfection for 10 consecutive days measured on day 120; format: functional, organism-based; method in brief: as §1
Trypanosoma cruzi [12] = assay: Antitrypanosomal activity against Trypanosoma cruzi Y bloodstream forms infected in Swiss-Webster mouse assessed as decrease in parasite load at 25 mg/kg/day, ip administered 8 days postinfection measured on day 2; format: functional; set-up: scale not given: the % may be the effect or the level left; conditions: route intraperitoneal
Method in brief: (§4)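 Male Swiss mice infected i.p. with 10^4 Y strain bloodstream forms. Given 0.2 ml i.p. at 5 and 8 dpi, or daily for 10 days from 5 dpi; reference drug given by gavage. Parasitemia measured by the Pizzi-Brener method, cumulative mortality checked daily to 120 dpi, n ≥ 6 per group.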

Trypanosoma cruzi [13] = assay: Antitrypanosomal activity against bloodstream forms of Trypanosoma cruzi Y infected in Swiss mouse cardiomyocytes assessed as parasite mitochondrial swelling at 10 ug/ml after 2 hrs by transmission electron microscopy; format: functional, organism-based
Method in brief: (§5)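 Y-strain bloodstream trypomastigotes treated 2 to 24 h at 37°C. Fixed 60 min at 4°C in 2.5% glutaraldehyde in 0.1 M cacodylate, pH 7.2. Postfixed 1 h at 4°C in 1% OsO4 with 0.8% potassium ferricyanide. Acetone-dehydrated, Epon-embedded, sections stained with uranyl acetate and lead citrate, ultrastructure examined by TEM.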

Mus musculus [14] = assay: Toxicity in male Swiss-Webster mouse assessed as weight loss at cumulative dose of 200 mg/kg, ip measured after 48 hrs; format: organism-based; set-up: dose 200 mg/kg, route intraperitoneal; conditions: in vivo
Method in brief: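 Acute toxicity in 8–10-week-old Swiss Webster mice. i.p. injections every 2 h of 5, 15, 30, 50 and 100 mg/kg (cumulative 200 mg/kg) on day 1. Toxic and subtoxic signs inspected on days 2 and 3 per OECD guidelines; outcome read 48 h after injection.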

Trypanosoma cruzi [15] = assay: Antitrypanosomal activity against Trypanosoma cruzi Y bloodstream forms infected in Swiss-Webster mouse assessed as survival of mouse at 25 mg/kg/day, ip administered 8 days postinfection measured on day 120; format: functional, organism-based; method in brief: as §4
Trypanosoma cruzi [16] = assay: Antitrypanosomal activity against bloodstream forms of Trypanosoma cruzi Y infected in Swiss mouse cardiomyocytes assessed as parasite crista dilation at 10 ug/ml after 2 hrs by transmission electron microscopy; format: functional, organism-based; method in brief: as §5
Trypanosoma cruzi [17] = assay: Antitrypanosomal activity against Trypanosoma cruzi Y bloodstream forms infected in Swiss mouse cardiomyocytes assessed as parasite crista dilation at 10 ug/ml after 24 hrs by transmission electron microscopy; format: functional, organism-based
[18] = Cytotoxicity against Swiss-Webster mouse cardiomyocytes after 24 hrs by MTT assay; format: cell-based, Cardiomyocyte; conditions: read-out: LC50; method in brief: as §3
Trypanosoma cruzi [19] = assay: Antitrypanosomal activity against Trypanosoma cruzi Y bloodstream forms infected in Swiss-Webster mouse assessed as decrease in parasite load at 50 mg/kg/day, ip administered 5 days postinfection for 10 consecutive days measured after 8 days; format: functional; set-up: scale not given: the % may be the effect or the level left; conditions: route intraperitoneal
Method in brief: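 Eight-week-old male Swiss mice infected i.p. with 10^4 Y-strain bloodstream trypomastigotes; parasitemia-positive mice only (n ≥ 6). Dosing i.p. (0.2 ml) daily for 10 consecutive days from parasitemia onset (5 dpi). Parasitemia at the 8 dpi peak counted by Pizzi-Brener method; reduction relative to infected untreated group.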

Trypanosoma cruzi [20] = assay: Antitrypanosomal activity against Trypanosoma cruzi Y amastigotes infected in Swiss-Webster CM cells assessed as parasite DNA to host cell nucleus ratio at 10 ug/ml after 1 hr by fluorescence and transmission electron microscopy analysis; format: functional
Mus musculus [21] = assay: Toxicity in […](H-2k) mouse assessed as effect on creatine kinase level at 100 mg/kg/day, ip; format: organism-based; set-up: route intraperitoneal; conditions: in vivo
Trypanosoma cruzi [22] = assay: Antitrypanosomal activity against bloodstream forms of Trypanosoma cruzi Y after 24 hrs by light microscopy in presence of 50% mouse blood; format: functional, organism-based; method in brief: as §2

SMILES: CC(C)Oc1cc(NC(=N)c2ccccn2)ccc1-c1ccc(-c2ccc(NC(=N)c3ccccn3)cc2OC(C)C)o1
- Activity (Trypanosoma cruzi [1]): Active
- Activity (Trypanosoma cruzi [2]): inactive
- Activity (Mus musculus [3]): Non-toxic
- Activity (Trypanosoma cruzi [4]): inactive
- IC50 (Trypanosoma cruzi [5]): 710 nM
- IC50 (Trypanosoma cruzi [6]): 90 nM
- IC90 (Trypanosoma cruzi [6]): 330 nM
- CC50 at 72 h [7]: 16400 nM
- Activity (Mus musculus [8]): Non-toxic
- Activity (Trypanosoma cruzi [9]): 75%
- Activity (Trypanosoma cruzi [10]): 100%
- Activity (Trypanosoma cruzi [11]): inactive
- Activity (Trypanosoma cruzi [12]): 78%
- Activity (Trypanosoma cruzi [13]): Active
- Activity (Mus musculus [14]): 10%
- Activity (Trypanosoma cruzi [15]): Active
- Activity (Trypanosoma cruzi [16]): Active
- Activity (Trypanosoma cruzi [17]): Active
- CC50 at 24 h [18]: > 32000 nM
- Activity (Trypanosoma cruzi [19]): 98%
- Ratio (Trypanosoma cruzi [20]): 2.1
- Activity (Mus musculus [21]): Non-toxic
- IC50 (Trypanosoma cruzi [22]): 710 nM
